Reference: ChEMBL document CHEMBL1132694, “Discovery and structure-activity relationships of imidazole-containing tetrahydrobenzodiazepine inhibitors of farnesyltransferase” (J Med Chem, 1999)
pEC50, pIC50: −log10 of the molar value.

Columns and labels:
[1] = molecular target: T1, Protein farnesyltransferase (Homo sapiens, UniProt P49354+P49356); assay: Inhibitory activity against human purified recombinant farnesyltransferase (hFT); type: protein-complex assay
Method in brief: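 Purified (>90%) recombinant human FT at 0.3 nM, with 10 μM ZnCl2. Activity was measured as incorporation of tritium from [3H]farnesyl pyrophosphate into recombinant human H-Ras. Result reported as IC50.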

[2] = molecular target: T1, Protein farnesyltransferase; assay: Phenotypic reversion of H-Ras transformed NIH3T3 cells at 1.25 uM; type: functional, cell-based; settings: Mus musculus
Mus musculus [3] = assay: In vivo antitumor activity against Rat-1 tumors in mice at 90 mg/kg; type: functional
Method in brief: (§1)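 Female athymic Balb/c-background mice (18-22 g) were implanted ip with 1 × 10^6 in vitro-propagated H-Ras-transformed Rat-1 fibroblasts. Dosing was ip, once daily for 7 days from day 1, with compound in 10% ethanol/sterile water given within 1 h of dissolution. Groups were typically 6 treated and 8 control mice. Read-out was median survival as %T/C, with ≥125% counted active (Gehan's generalized Wilcoxon test).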

[4] = molecular target: T1, Protein farnesyltransferase; assay: Phenotypic reversion of H-Ras transformed NIH3T3 cells at 5 uM.; type: functional, cell-based; settings: Mus musculus
Rat1 = assay: Inhibition of anchorage independent growth of H-Ras transformed Rat-1 cells.; type: functional, cell-based
Mus musculus [5] = assay: In vivo antitumor activity against Rat-1 tumors in mice at 10 mg/kg; type: functional; method in brief: as §1
[6] = molecular target: T1, Protein farnesyltransferase; assay: Phenotypic reversion of H-Ras transformed NIH3T3 cells by the compound at a concentration of 10 uM; type: functional, cell-based; settings: Mus musculus
[7] = molecular target: T1, Protein farnesyltransferase; assay: Inhibition of human purified recombinant farnesyltransferase (hFT) at 90 uM; type: protein-complex assay

O=C(c1ccccc1OC(F)(F)F)N1CCN(Cc2cnc[nH]2)c2ccc(-c3ccncc3)cc2C1
pIC50 [1]: 7.62

O=C(c1cccc2ccccc12)N1CCN(Cc2c[nH]cn2)c2ccc(-c3ccncc3)cc2C1
Reversion activity [2]: 60% | T/C (Mus musculus [3]): 108% | Reversion activity [4]: 95% | pIC50 [1]: 7.81 | pEC50 (Rat1): 6.70

O=C(c1ccccc1SCCO)N1CCN(Cc2cnc[nH]2)c2ccc(-c3ccccc3)cc2C1
pIC50 [1]: 6.91

O=C(Nc1ccc2c(c1)N(Cc1c[nH]cn1)CCN(C(=O)c1cccc3ccccc13)C2)OC1CCCCC1
Reversion activity [2]: 40% | Reversion activity [4]: 95% | pEC50 (Rat1): 6.96

O=C(N1CCN(Cc2cnc[nH]2)c2ccc(-c3ccccc3)cc2C1)N1CCCc2ccccc21
pIC50 [1]: 6.69

NCCc1nc(CN2CCN(C(=O)c3cccc4ccccc34)Cc3ccccc32)c[nH]1
pIC50 [1]: 5.89

O=C(c1cccc2ccccc12)N1CCN(Cc2cnc[nH]2)c2cc(Cl)ccc2C1
pIC50 [1]: 6.27

O=C(c1cccc2ccccc12)N1CCN(Cc2c[nH]cn2)c2ccc(-c3cccnc3)cc2C1
Reversion activity [2]: 0% | Reversion activity [4]: 70% | pIC50 [1]: 6.84 | pEC50 (Rat1): 6.00

O=C(Nc1ccc2c(c1)N(Cc1c[nH]cn1)CCN(C(=O)c1cccc3ccccc13)C2)c1ccccc1
Reversion activity [2]: 0% | T/C (Mus musculus [3]): 128% | Reversion activity [4]: 75% | pIC50 [1]: 7.55 | pEC50 (Rat1): 6.52

O=C(Cc1ccccc1Oc1ccccc1)N1CCN(Cc2c[nH]cn2)c2ccccc2C1
pIC50 [1]: 6.15

O=C(c1cccc2ccccc12)N1CCN(Cc2c[nH]cn2)c2cc(NS(=O)(=O)c3ccccc3)ccc2C1
Reversion activity [2]: 0% | Reversion activity [4]: 0% | pIC50 [1]: 6.60 | pEC50 (Rat1): 4.96

O=C(Nc1ccc2c(c1)N(Cc1c[nH]cn1)CCN(C(=O)c1cccc3ccccc13)C2)C1CCCCC1
Reversion activity [2]: 0% | T/C (Mus musculus [5]): 138% | Reversion activity [4]: 45% | pIC50 [1]: 7.74 | pEC50 (Rat1): 6.47

O=C(Nc1ccc2c(c1)N(Cc1c[nH]cn1)CCN(C(=O)c1cccc3ccccc13)C2)NC1CCCCC1
Reversion activity [2]: 0% | Reversion activity [4]: 0% | pIC50 [1]: 7.45 | pEC50 (Rat1): 5.40

c1ccc(-c2ccc3c(c2)CN(c2nnnn2-c2ccccc2)CCN3Cc2cnc[nH]2)cc1
pIC50 [1]: 6.15

COCC[C@H]1CN(C(=O)c2cccc3ccccc23)CCN1Cc1c[nH]cn1
pIC50 [1]: 5.89

O=C(c1cccc2ccccc12)N1CCN(Cc2cnc[nH]2)Cc2ccccc21
pIC50 [1]: 5.55

COCC[C@H]1CN(C(=O)c2cccc3ccccc23)CCN1CCCc1c[nH]cn1
pIC50 [1]: 5.00

COC(=O)c1ccccc1S(=O)(=O)N1CCN(Cc2c[nH]cn2)c2ccccc2C1
pIC50 [1]: 6.14 | pEC50 (Rat1): 5.80

COc1ccc(C(=O)C(=O)N2CCN(Cc3c[nH]cn3)c3ccc(-c4ccccc4)cc3C2)cc1
Reversion activity [2]: 0% | Reversion activity [4]: 90% | pEC50 (Rat1): 6.05

O=C(c1cccc2ccccc12)N1CCN(CCc2c[nH]cn2)c2ccccc2C1
Reversion activity [6]: 20% | pIC50 [1]: 6.47

CC(=O)Nc1ccc2c(c1)N(Cc1cnc[nH]1)CCN(C(=O)c1cccc3ccccc13)C2
pIC50 [1]: 6.77

O=C(c1ccccc1SCCO)N1CCN(Cc2c[nH]cn2)c2ccc(-c3ccccc3)cc2C1
Reversion activity [2]: 0% | Reversion activity [4]: 90% | pEC50 (Rat1): 6.70

N#C/N=C(/Nc1ccc(Cl)cc1)N1CCN(Cc2c[nH]cn2)c2ccc(-c3ccccc3)cc2C1
Reversion activity [2]: 0% | Reversion activity [4]: 5%

O=C(c1cccc2ccccc12)N1CCN(Cc2cncn2Cc2ccccc2)c2ccccc2C1
pIC50 [1]: 5.96

Cc1cccc2c1N(Cc1c[nH]cn1)CCN(C(=O)c1cccc3ccccc13)C2
Reversion activity [2]: 0% | Reversion activity [4]: 35% | pIC50 [1]: 6.46 | pEC50 (Rat1): 4.92

c1ccc(-c2ccc3c(c2)CN(Cc2cccc4ccccc24)CCN3Cc2c[nH]cn2)cc1
Reversion activity [2]: 0% | Reversion activity [4]: 0%

O=C(c1cccc2ccccc12)N1CCN(Cc2c[nH]cn2)c2ccc(Br)cc2C1
Reversion activity [2]: 0% | Reversion activity [4]: 5%

O=C(Nc1ccc2c(c1)N(Cc1cnc[nH]1)CCN(C(=O)c1cccc3ccccc13)C2)OC1CCCCC1
pIC50 [1]: 7.55

O=C(c1cccc2ccccc12)N1CCN(Cc2c[nH]cn2)c2ccc(-c3ccccn3)cc2C1
Reversion activity [2]: 0% | Reversion activity [4]: 0% | pIC50 [1]: 6.75

O=C(c1cccc2ccccc12)N1CCN(Cc2ncc[nH]2)c2ccccc2C1
pIC50 [1]: 4.68

c1ccc(-c2ccc3c(c2)CN(Cc2cccc4ccccc24)CCN3Cc2cnc[nH]2)cc1
pIC50 [1]: 5.53

COc1ccc(C(=O)C(=O)N2CCN(Cc3cnc[nH]3)c3ccc(-c4ccccc4)cc3C2)cc1
pIC50 [1]: 7.04

O=C(c1cccc2ccccc12)N1CCN(CCCc2ncc[nH]2)c2ccccc2C1
pIC50 [1]: 6.23

O=C(c1ccccc1-c1ccccc1)N1CCN(Cc2cnc[nH]2)c2ccccc2C1
pIC50 [1]: 6.49

NCc1ncc(CN2CCN(C(=O)c3cccc4ccccc34)Cc3ccccc32)[nH]1
pIC50 [1]: 6.08

COc1ccc2ccccc2c1C(=O)N1CCN(Cc2c[nH]cn2)c2ccc(-c3ccccc3)cc2C1
Reversion activity [2]: 85% | Reversion activity [4]: 95% | pEC50 (Rat1): 6.26

O=C(c1cccc2ccccc12)N1CCN(Cc2cnc[nH]2)c2ccc(C3CCCCC3)cc2C1
pIC50 [1]: 6.73

COCC[C@H]1CN(C(=O)c2cccc3ccccc23)CCN1CCc1c[nH]cn1
pIC50 [1]: 5.49

c1ccc(-c2ccc3c(c2)CN(c2nnnn2-c2ccccc2)CCN3Cc2c[nH]cn2)cc1
Reversion activity [2]: 0% | Reversion activity [4]: 0%

O=S(=O)(c1cccc2ccccc12)N1CCN(Cc2c[nH]cn2)c2ccccc2C1
pIC50 [1]: 6.32

O=C(N1CCN(Cc2c[nH]cn2)c2ccc(-c3ccccc3)cc2C1)N1CCCc2ccccc21
Reversion activity [2]: 0% | Reversion activity [4]: 40%

O=C(c1cccc2ccccc12)N1CCN(Cc2c[nH]cn2)Cc2ccccc21
Reversion activity [6]: 0% | pEC50 (Rat1): 5.52

O=C(c1cccc2ccccc12)N1CCN(Cc2cnc[nH]2)c2ccc(-c3ccccc3)cc2C1
pIC50 [1]: 7.02

COCC[C@H]1CN(C(=O)c2cccc3ccccc23)CCN1C(=O)CCc1cnc[nH]1
pIC50 [1]: 4.57

O=C(c1ccccc1-c1ccccc1)N1CCN(Cc2c[nH]cn2)c2ccccc2C1
Reversion activity [6]: 25% | pEC50 (Rat1): 6.15

COCC[C@H]1CN(C(=O)c2cccc3ccccc23)CCN1C(=O)c1c[nH]cn1
inhibition [7]: 51%

CC(=O)Nc1ccc2c(c1)N(Cc1c[nH]cn1)CCN(C(=O)c1cccc3ccccc13)C2
Reversion activity [2]: 0% | Reversion activity [4]: 0%

COc1ccc2ccccc2c1C(=O)N1CCN(Cc2cnc[nH]2)c2ccc(-c3ccccc3)cc2C1
pIC50 [1]: 7.24

O=C(N1CCN(Cc2cnc[nH]2)c2ccccc2C1)N(c1ccccc1)c1ccccc1
pIC50 [1]: 5.92

O=C(c1cccc2ccccc12)N1CCN(Cc2c[nH]cn2)c2ccccc2C1
Reversion activity [6]: 0% | pIC50 [1]: 6.34 | pEC50 (Rat1): 5.22

O=C(c1ccccc1NCc1ccccc1)N1CCN(Cc2cnc[nH]2)c2ccccc2C1
pIC50 [1]: 6.22 | pEC50 (Rat1): 5.62

O=C(c1cccc2ccccc12)N1CCN(Cc2cnc[nH]2)c2ccc(Br)cc2C1
pIC50 [1]: 6.64

O=C(c1ccccc1OC(F)(F)F)N1CCN(Cc2c[nH]cn2)c2ccc(-c3ccncc3)cc2C1
Reversion activity [2]: 85% | Reversion activity [4]: 95% | pEC50 (Rat1): 6.80

O=C(c1cccc2ccccc12)N1CCN(Cc2c[nH]cn2)c2ccc(C3CCCCC3)cc2C1
Reversion activity [2]: 0% | Reversion activity [4]: 20%

COCC[C@H]1CN(C(=O)c2cccc3ccccc23)CCN1C(=O)Cc1cnc[nH]1
pIC50 [1]: 4.47

Nc1ccc2c(c1)N(Cc1cnc[nH]1)CCN(C(=O)c1cccc3ccccc13)C2
pIC50 [1]: 6.00 | pEC50 (Rat1): 5.62

N#CN=C(Nc1ccc(Cl)cc1)N1CCN(Cc2cnc[nH]2)c2ccc(-c3ccccc3)cc2C1
pIC50 [1]: 5.85

O=S(=O)(c1cccc2ccccc12)N1CCN(Cc2c[nH]cn2)c2ccc(-c3ccccc3)cc2C1
Reversion activity [2]: 0% | Reversion activity [4]: 25% | pIC50 [1]: 6.37
